Reference: ChEMBL document CHEMBL1131082, “Discovery and preliminary SAR studies of a novel, nonsteroidal progesterone receptor antagonist pharmacophore” (J Med Chem, 1998)
Values belong to the compound of their own block, whether it stands above or below them.

How the values were obtained:
[1] = biological target: T1, Progesterone receptor (Homo sapiens, UniProt P06401); assay: Binding affinity against Baculovirus-Expressed hPR-A
T1 sequence (P06401 whole entry): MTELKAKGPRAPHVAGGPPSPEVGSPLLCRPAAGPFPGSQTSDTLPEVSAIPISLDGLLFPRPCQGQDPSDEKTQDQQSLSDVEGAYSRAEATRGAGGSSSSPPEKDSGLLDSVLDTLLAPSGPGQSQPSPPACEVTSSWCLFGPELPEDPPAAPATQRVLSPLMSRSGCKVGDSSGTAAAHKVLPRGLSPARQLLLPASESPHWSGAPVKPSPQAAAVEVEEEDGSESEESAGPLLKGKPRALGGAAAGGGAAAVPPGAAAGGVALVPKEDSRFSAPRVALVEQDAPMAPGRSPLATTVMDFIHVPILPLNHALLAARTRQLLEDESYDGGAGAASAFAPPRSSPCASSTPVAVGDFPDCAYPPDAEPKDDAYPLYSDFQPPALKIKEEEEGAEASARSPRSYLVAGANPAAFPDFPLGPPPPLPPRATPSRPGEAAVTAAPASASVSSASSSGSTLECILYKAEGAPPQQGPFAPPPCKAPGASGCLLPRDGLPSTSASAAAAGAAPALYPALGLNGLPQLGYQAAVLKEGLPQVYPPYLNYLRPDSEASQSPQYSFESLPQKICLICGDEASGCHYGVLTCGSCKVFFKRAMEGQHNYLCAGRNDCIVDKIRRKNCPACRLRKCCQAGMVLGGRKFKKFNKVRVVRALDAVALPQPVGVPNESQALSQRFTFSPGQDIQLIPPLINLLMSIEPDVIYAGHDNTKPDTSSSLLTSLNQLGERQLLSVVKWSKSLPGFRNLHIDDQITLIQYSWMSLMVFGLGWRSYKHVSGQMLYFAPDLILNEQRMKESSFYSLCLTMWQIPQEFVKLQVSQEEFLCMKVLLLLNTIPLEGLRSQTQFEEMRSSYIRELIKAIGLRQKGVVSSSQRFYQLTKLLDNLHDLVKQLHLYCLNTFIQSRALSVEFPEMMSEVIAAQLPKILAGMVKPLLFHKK

[2] = biological target: T1, Progesterone receptor; assay: In vitro antagonist activity against human progesterone receptor isoform B(hPR-B) in mammalian(CV-1) cells; format: functional, cell-based
[3] = biological target: T2, Mineralocorticoid receptor (Homo sapiens) (UniProt P08235); assay: Antagonist activity against Mineralocorticoid receptor; format: functional
T2 sequence (whole entry): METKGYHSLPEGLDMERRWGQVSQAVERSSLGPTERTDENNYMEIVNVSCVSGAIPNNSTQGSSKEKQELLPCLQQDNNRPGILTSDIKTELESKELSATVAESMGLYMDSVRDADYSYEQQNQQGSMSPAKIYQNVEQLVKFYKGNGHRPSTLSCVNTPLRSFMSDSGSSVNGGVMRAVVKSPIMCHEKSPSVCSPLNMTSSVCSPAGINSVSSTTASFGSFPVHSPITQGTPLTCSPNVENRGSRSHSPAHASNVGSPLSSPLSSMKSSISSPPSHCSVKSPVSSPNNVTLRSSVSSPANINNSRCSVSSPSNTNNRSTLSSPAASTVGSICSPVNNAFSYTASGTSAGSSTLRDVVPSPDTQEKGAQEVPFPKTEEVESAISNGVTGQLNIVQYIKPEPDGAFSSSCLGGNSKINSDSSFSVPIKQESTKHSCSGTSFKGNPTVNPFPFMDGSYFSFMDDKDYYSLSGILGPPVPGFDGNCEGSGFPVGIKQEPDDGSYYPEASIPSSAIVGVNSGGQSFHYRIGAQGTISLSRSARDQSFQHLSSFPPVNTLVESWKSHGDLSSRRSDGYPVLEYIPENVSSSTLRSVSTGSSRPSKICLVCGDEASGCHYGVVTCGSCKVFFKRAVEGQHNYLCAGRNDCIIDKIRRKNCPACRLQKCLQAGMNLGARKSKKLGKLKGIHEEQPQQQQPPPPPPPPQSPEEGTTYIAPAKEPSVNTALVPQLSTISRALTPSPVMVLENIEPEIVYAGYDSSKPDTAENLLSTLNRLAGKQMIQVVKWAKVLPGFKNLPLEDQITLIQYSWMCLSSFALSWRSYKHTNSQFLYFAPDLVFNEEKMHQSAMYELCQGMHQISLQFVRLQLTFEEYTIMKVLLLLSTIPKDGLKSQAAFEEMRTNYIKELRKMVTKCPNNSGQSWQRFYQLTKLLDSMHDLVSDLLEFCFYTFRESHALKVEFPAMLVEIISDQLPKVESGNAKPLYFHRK
Summary of the method: (§1)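 hMR antagonist cotransfection assay run with an EC50 concentration of aldosterone as agonist. Potency is the IC50. Efficacy is % of maximal inhibition. Values are the mean ± SEM of at least two independent experiments, or one experiment where marked.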

[4] = biological target: T2, Mineralocorticoid receptor (Homo sapiens); assay: Efficacy as percent inhibition of Mineralocorticoid receptor with aldosterone EC50; summary of the method: as §1
[5] = biological target: T3, Androgen receptor (Homo sapiens) (UniProt P10275)
T3 sequence (whole entry): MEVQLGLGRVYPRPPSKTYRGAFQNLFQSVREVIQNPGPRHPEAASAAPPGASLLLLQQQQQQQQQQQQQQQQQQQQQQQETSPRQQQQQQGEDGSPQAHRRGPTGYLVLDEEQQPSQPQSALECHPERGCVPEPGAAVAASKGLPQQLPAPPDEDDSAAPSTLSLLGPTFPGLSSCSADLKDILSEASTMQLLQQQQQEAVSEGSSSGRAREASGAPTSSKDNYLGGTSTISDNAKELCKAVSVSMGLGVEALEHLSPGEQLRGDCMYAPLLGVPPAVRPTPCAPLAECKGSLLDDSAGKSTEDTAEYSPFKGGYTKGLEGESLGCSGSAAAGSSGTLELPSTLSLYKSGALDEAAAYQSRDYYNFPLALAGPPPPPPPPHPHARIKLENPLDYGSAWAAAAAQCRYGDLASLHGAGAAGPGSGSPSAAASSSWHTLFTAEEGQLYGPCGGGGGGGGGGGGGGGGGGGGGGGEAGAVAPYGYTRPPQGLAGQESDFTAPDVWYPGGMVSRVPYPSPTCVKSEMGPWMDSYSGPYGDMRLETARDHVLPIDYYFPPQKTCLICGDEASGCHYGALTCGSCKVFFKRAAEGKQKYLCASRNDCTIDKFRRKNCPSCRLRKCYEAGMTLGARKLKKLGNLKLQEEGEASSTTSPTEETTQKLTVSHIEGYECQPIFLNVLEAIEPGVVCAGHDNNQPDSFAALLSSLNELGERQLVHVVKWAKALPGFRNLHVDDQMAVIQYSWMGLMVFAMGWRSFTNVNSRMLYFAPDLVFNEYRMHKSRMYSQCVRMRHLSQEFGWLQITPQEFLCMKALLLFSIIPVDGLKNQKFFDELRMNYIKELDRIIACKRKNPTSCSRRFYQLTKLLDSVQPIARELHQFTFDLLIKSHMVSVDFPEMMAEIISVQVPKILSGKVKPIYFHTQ

[6] = biological target: Estrogen receptor (Homo sapiens) (UniProt Q92731+P03372)
[7] = biological target: T4, Glucocorticoid receptor (Homo sapiens) (UniProt P04150)
T4 sequence (whole entry): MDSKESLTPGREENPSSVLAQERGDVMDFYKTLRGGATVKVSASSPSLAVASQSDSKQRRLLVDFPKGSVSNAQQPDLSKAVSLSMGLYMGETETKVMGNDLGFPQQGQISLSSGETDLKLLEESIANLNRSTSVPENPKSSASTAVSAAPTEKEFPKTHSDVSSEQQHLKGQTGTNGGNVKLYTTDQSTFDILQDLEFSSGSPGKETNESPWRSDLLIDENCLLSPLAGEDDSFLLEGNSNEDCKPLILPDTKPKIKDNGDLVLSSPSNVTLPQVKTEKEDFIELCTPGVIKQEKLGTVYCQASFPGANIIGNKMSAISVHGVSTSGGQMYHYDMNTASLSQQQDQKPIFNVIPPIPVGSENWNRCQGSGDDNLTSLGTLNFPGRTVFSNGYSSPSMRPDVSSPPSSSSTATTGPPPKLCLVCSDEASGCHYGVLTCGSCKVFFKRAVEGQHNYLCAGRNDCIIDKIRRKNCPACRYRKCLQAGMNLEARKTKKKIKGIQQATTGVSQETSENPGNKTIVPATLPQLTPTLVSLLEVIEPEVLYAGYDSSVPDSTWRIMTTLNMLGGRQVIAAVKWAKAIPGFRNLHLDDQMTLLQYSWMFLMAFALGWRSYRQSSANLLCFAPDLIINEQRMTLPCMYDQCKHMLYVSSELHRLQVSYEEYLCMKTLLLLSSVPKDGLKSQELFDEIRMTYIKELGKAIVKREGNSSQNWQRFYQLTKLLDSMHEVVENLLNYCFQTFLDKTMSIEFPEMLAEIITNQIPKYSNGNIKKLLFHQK

SMILES: CN(C)c1ccc([C@H]2C[C@]3(C)[C@@H](CC[C@]3(O)CCCO)[C@@H]3CCC4=CC(=O)CCC4=C32)cc1
Potency [3]: > 1000 nM
Potency [5]: 269 nM
Potency [7]: 27 nM

SMILES: CC1=CC(C)(C)Nc2ccc(-c3cc(F)cc(F)c3)cc21
Ki [1]: 10 nM
IC50 [2]: 79 nM

SMILES: CC#C[C@]1(O)CC[C@H]2[C@@H]3CCC4=CC(=O)CCC4=C3[C@@H](c3ccc(N(C)C)cc3)C[C@@]21C
Potency [3]: > 1000 nM
Potency [6]: > 1000 nM

SMILES: CC1=CC(C)(C)Nc2ccc(-c3cc(F)cc([N+](=O)[O-])c3)cc21
Ki [1]: 5 nM
IC50 [2]: 70 nM

SMILES: CC1=CC(C)(C)Nc2ccc(-c3cc(F)cc(C#N)c3)cc21
Potency [3]: > 1000 nM
Efficacy [4]: 80%
Potency [6]: > 1000 nM
Potency [7]: > 1000 nM

SMILES: CC1=CC(C)(C)Nc2ccc(-c3ccccc3)cc21
Ki [1]: 133 nM
IC50 [2]: 783 nM

Further lines, results first:

Ki [1]: 182 nM
IC50 [2]: 750 nM
SMILES: CC1=CC(C)(C)Nc2ccc(-c3cccc(F)c3)cc21

Potency [3]: > 1000 nM
Efficacy [4]: 94%
Ki [1]: 19 nM
IC50 [2]: 38 nM
Potency [5]: 227 nM
Potency [6]: > 1000 nM
Potency [7]: > 1000 nM
SMILES: CC1=CC(C)(C)Nc2ccc(-c3cccc(C#N)c3)cc21
